Measurements collected from several papers.
Protocols differ between the studies behind these lines.
Target: Serine/threonine-protein kinase ULK3 (ULK3, Homo sapiens, UniProt Q6PHR2)
One construct used (Q6PHR2 1-472): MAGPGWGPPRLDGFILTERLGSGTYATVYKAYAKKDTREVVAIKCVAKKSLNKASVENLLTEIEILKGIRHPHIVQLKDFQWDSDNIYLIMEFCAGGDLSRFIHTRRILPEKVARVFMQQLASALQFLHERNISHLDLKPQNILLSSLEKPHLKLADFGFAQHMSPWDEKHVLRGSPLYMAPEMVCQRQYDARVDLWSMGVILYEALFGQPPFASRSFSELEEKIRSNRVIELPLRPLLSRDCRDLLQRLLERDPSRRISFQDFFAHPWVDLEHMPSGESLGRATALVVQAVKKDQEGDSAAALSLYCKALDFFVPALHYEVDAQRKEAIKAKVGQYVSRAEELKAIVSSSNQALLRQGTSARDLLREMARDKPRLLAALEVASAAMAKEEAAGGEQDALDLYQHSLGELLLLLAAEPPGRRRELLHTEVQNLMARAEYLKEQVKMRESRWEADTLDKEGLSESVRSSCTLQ

C[C@@H](c1cccc(C#N)c1)n1cc(Cl)cc(C(N)=O)c1=N
remaining binding (cell-free assay, competition with immobilised ligand; 1 µM): 75%

COc1cc2c(Nc3ccc(Br)cc3F)ncnc2cc1OCC1CCN(C)CC1
remaining signal (cell-free assay; 0.5 µM): 105%

COc1cccc2c(NCc3ccccc3)nc(-n3c(N)nc4ccccc43)nc12
inhibition (target engagement in cells, inhibitor, chemoproteomics; 20 mM): -11.6%

COc1cc2ncnc(Nc3ccc(F)c(Cl)c3)c2cc1OCCCN1CCOCC1
remaining signal (cell-free assay; 0.5 µM): 108%

Cc1cc(NC(=O)c2cccc3cc(-c4cccc5[nH]nc(N)c45)ccc23)ccc1F
activity vs control (enzyme activity, inhibitor; 0.1 µM): 98%

Cn1nc(C(F)(F)F)cc1-c1cnc(N2CCc3cc(S(=O)(=O)Nc4c(F)cc(Cl)cc4F)cc(N4CCCC4=O)c32)nc1
remaining binding (cell-free assay, competition with immobilised ligand; 1 µM): 100%

CCCS(=O)(=O)Nc1ccc(F)c(C(=O)c2c[nH]c3ncc(-c4ccc(Cl)cc4)cc23)c1F
inhibition (enzyme activity, inhibitor; 1 µM): < 10%

COc1cc(-c2cn(C3CCc4ccccc4N(CC(F)(F)F)C3=O)nn2)ccc1-n1ccc(C)n1 (centres unmarked)
remaining binding (cell-free assay, competition with immobilised ligand; 1 µM): 61%

Cc1ccc(C(=O)Nc2ccc(CN3CCN(C)CC3)c(C(F)(F)F)c2)cc1C#Cc1cnc2cccnn12
remaining activity (enzyme activity, inhibitor; 23.5 nM): 61%

O=C(Nc1cnn(-c2csc(C(=O)NC3COC3)c2)c1)Nc1ccccc1Cl
remaining activity (enzyme activity, inhibitor; 5 µM): 111%

COc1cc2c(N3CCN(C(=O)Nc4ccc(OC(C)C)cc4)CC3)ncnc2cc1OCCCN1CCCCC1
remaining signal (cell-free assay; 0.5 µM): 101%

Cc1sc(C(=O)NC2COC2)cc1-n1cc(NC(=O)Nc2c(F)cccc2Cl)cn1
remaining activity (enzyme activity, inhibitor; 10 µM): 105%

CCc1ccccc1C(=O)Nc1n[nH]c2c(C)c(F)c(C3C(C#N)=C(C)N(C)C(C)=C3C#N)cc12
remaining binding (cell-free assay, competition with immobilised ligand; 1 µM): 82%

CS(=O)(=O)CCNCc1ccc(-c2ccc3ncnc(Nc4ccc(OCc5cccc(F)c5)c(Cl)c4)c3c2)o1
remaining signal (cell-free assay; 0.5 µM): 106%
